Experiments:
[1] = target: RAC-gamma serine/threonine-protein kinase (Homo sapiens, UniProt Q9Y243); test: Inhibition of human AKT3 assessed as inhibition constant in presence of ATP
[2] = target: Ribosomal protein S6 kinase alpha-2 (Homo sapiens, UniProt Q15349); test: Inhibition of human RSK3 in presence of ATP relative to control; conditions: concentration not given here
[3] = Antiproliferative activity against human PaTu 8902 cells assessed as inhibition of cell proliferation incubated for 3 days by CellTiter-Glo Luminescent Cell Viability Assay; type: functional, cell-based; conditions: PaTu 8902, 72 h
Outline: (§1)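 Cells of each line were plated in 384-well plates on day 1 and exposed to compound from day 2 for 3 days. On day 5 all medium was aspirated. Viable cell number was read by CellTiter-Glo luminescence, which quantifies cellular ATP.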

[4] = target: Ribosomal protein S6 kinase alpha-3 (Homo sapiens, UniProt P51812); test: Inhibition of human RSK2 in presence of ATP by cellular assay
NCI-H23 = test: Inhibition of anchorage independent cell growth in human NCI-H23 cells incubated for 6 days by Alamar blue reagent based fluorescence plate reader analysis; type: functional; conditions: NCI-H23, 144 h
HCT-116 [5] = test: Inhibition of anchorage independent cell growth in human HCT-116 cells incubated for 6 days by Alamar blue reagent based fluorescence plate reader analysis; type: functional; conditions: HCT-116, 144 h
NCI-H2347 = test: Antiproliferative activity against human NCI-H2347 cells assessed as inhibition of cell proliferation incubated for 3 days by CellTiter-Glo Luminescent Cell Viability Assay; type: functional, cell-based; conditions: NCI-H2347, 72 h; outline: as §1
HCT-116 [6] = test: Antitumor activity against human HCT-116 cells xenografted in nude mouse assessed as inhibition of [3H]FLT uptake at 15 mg/kg, po administered twice a day for 6 days and measured after 2 hrs post [3H]FLT administration by scintillation counter analysis relative to control; type: functional; conditions: HCT-116, 144 h, time 6 day
Outline: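 HCT116 xenograft mice (tumors 300–350 mm3, n = 5 per group) received oral vehicle or compound, with harvests on days 2, 3 and 6. Isoflurane-anesthetized mice were given [3H]FLT (15 nCi/g, i.p.) 2 h before killing. Tumor and liver were weighed, solubilized and scintillation-counted. SUV = C/(ID/W), and uptake is reported as the tumor-to-liver SUV ratio.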

[7] = target: Tyrosine-protein kinase Fyn (Homo sapiens, UniProt P06241); test: Inhibition of human FYN in presence of ATP by cellular assay
Chain of Tyrosine-protein kinase Fyn (P06241 whole entry): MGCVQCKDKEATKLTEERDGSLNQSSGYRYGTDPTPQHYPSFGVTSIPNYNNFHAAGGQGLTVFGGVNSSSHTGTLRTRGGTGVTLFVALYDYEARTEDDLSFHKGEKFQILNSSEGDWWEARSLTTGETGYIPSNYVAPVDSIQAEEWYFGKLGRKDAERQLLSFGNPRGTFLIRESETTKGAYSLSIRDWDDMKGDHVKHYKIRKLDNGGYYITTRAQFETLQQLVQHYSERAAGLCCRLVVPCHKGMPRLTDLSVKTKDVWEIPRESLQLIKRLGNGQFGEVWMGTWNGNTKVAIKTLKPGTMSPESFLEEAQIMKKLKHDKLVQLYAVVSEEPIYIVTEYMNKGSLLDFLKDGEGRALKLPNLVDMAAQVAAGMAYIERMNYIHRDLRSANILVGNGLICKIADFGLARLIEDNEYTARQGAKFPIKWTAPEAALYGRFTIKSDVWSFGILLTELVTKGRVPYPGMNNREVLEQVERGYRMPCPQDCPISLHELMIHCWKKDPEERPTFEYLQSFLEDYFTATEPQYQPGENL

[8] = target: Serine/threonine-protein kinase PAK 2 (Homo sapiens, UniProt Q13177); test: Inhibition of PAK2 (unknown origin)
Chain of Serine/threonine-protein kinase PAK 2 (Q13177 whole entry): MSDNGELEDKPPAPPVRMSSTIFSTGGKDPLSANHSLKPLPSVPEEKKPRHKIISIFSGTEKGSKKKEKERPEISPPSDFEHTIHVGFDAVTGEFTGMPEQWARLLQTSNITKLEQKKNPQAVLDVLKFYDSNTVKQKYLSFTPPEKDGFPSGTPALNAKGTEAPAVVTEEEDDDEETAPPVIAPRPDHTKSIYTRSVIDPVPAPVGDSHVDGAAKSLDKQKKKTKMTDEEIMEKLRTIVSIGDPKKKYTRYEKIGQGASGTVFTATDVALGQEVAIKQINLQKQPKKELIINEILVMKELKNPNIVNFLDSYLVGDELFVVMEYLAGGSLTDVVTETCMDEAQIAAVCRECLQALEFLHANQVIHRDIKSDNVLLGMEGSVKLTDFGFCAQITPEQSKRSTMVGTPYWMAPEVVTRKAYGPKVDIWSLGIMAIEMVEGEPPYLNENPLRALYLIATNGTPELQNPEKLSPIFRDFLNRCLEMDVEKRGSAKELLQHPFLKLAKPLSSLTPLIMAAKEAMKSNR

Capan-2 = test: Antiproliferative activity against human Capan-2 cells assessed as inhibition of cell proliferation incubated for 3 days by CellTiter-Glo Luminescent Cell Viability Assay; type: functional, cell-based; conditions: Capan-2, 72 h
Outline: (§2)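 Cancer cell lines seeded in 384-well plates on day 1; compound added on day 2 and left for 3 days. On day 5 all medium was aspirated, and viable cells were quantified by CellTiter-Glo luminescence, which measures cellular ATP. Dose-dependent effects on proliferation were determined.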

[9] = Drug concentration in nude mouse plasma xenografted with human HCT-116 cells at 0.36 mg/kg administered via pump for 9 days by LC-MS/MS analysis; type: ADME, organism-based; conditions: time 9 day
[10] = target: T1, Protein kinase C beta type (Homo sapiens, UniProt P05771); test: Inhibition of human PKCbeta1 in presence of ATP
T1 sequence (P05771 whole entry): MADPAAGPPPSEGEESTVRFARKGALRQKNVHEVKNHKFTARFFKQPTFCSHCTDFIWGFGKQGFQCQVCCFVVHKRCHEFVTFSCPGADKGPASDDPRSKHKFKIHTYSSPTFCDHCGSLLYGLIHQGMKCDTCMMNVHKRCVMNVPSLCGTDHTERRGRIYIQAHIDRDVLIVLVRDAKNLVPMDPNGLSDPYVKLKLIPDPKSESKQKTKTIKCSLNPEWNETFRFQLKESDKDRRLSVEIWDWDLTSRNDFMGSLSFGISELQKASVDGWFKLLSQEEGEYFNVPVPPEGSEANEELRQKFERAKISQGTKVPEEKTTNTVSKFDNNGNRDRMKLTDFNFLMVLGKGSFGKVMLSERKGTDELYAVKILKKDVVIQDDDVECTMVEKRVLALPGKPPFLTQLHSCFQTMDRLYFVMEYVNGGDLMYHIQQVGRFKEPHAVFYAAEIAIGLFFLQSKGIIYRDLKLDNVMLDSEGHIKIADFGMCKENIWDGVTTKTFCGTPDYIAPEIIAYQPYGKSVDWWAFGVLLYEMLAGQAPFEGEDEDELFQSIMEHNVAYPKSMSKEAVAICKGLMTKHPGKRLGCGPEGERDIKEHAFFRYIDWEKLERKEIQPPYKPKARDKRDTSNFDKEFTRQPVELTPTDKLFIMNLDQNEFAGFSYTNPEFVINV

T84 = test: Antiproliferative activity against human T84 cells assessed as inhibition of cell proliferation incubated for 3 days by CellTiter-Glo Luminescent Cell Viability Assay; type: functional, cell-based; conditions: T84, 72 h; outline: as §1
NCI-H1651 = test: Antiproliferative activity against human NCI-H1651 cells assessed as inhibition of cell proliferation incubated for 3 days by CellTiter-Glo Luminescent Cell Viability Assay; type: functional, cell-based; conditions: NCI-H1651, 72 h; outline: as §2
HCC1395 = test: Antiproliferative activity against human HCC1395 cells assessed as inhibition of cell proliferation incubated for 3 days by CellTiter-Glo Luminescent Cell Viability Assay; type: functional, cell-based; conditions: HCC1395, 72 h; outline: as §2
NCI-H647 = test: Antiproliferative activity against human NCI-H647 cells assessed as inhibition of cell proliferation incubated for 3 days by CellTiter-Glo Luminescent Cell Viability Assay; type: functional, cell-based; conditions: NCI-H647, 72 h; outline: as §1
COLO 320DM = test: Antiproliferative activity against human COLO 320DM cells assessed as inhibition of cell proliferation incubated for 3 days by CellTiter-Glo Luminescent Cell Viability Assay; type: functional, cell-based; conditions: 72 h; outline: as §2
[11] = target: T1, Protein kinase C beta type; test: Inhibition of human PKCbeta-II in presence of ATP by cellular assay
[12] = target: Protein kinase C theta type (Homo sapiens, UniProt Q04759); test: Inhibition of human PKCtheta assessed as inhibition constant in presence of ATP
Chain of Protein kinase C theta type (Q04759 whole entry): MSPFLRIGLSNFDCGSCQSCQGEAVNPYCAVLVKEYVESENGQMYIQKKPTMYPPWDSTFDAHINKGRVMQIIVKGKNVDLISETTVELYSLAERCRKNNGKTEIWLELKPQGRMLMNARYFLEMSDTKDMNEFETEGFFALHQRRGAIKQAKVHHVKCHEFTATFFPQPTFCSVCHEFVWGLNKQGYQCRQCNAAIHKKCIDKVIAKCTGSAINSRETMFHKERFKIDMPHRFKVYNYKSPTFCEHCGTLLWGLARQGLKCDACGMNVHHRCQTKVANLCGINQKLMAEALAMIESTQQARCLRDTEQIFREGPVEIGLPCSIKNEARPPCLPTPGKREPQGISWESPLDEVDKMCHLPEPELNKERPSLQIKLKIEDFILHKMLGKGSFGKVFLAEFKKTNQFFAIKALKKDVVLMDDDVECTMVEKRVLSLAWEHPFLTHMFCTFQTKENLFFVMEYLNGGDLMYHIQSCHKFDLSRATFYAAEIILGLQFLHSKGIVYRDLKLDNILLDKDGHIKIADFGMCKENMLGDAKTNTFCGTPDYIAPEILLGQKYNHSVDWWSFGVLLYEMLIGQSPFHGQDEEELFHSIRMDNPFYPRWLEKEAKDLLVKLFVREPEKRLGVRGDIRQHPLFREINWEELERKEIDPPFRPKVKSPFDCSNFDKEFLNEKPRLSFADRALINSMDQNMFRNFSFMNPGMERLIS

[13] = target: T2, cGMP-dependent protein kinase 1 (Homo sapiens, UniProt Q13976); test: Inhibition of human PRKG1 in presence of ATP by cellular assay
T2 sequence (Q13976 whole entry): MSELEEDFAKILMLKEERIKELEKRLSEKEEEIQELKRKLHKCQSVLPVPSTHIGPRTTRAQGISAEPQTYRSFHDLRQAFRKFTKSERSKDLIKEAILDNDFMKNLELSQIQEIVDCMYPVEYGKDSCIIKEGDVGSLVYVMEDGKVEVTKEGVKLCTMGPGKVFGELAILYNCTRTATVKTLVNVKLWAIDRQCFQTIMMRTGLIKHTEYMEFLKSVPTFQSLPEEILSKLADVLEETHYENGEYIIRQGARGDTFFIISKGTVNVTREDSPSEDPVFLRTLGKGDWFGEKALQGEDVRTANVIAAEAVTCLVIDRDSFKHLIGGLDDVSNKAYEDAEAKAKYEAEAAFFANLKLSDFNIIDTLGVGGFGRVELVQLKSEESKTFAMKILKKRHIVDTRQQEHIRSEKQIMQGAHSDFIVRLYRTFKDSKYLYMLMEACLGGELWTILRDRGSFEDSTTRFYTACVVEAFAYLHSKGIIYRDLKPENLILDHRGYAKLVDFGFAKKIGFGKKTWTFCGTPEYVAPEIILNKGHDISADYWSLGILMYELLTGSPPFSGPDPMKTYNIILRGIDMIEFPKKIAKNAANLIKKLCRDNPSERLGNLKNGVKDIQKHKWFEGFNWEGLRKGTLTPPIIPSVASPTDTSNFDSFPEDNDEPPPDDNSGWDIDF

[14] = target: T1, Protein kinase C beta type; test: Inhibition of human PKCbeta1 assessed as inhibition constant in presence of ATP
SW948 = test: Antiproliferative activity against human SW948 cells assessed as inhibition of cell proliferation incubated for 3 days by CellTiter-Glo Luminescent Cell Viability Assay; type: functional, cell-based; conditions: SW948, 72 h; outline: as §1
NCI-H1770 = test: Inhibition of anchorage independent cell growth in human NCI-H1770 cells incubated for 6 days by Alamar blue reagent based fluorescence plate reader analysis; type: functional; conditions: NCI-H1770, 144 h
[15] = Drug concentration in nude mouse plasma xenografted with human HCT-116 cells at 0.12 mg/kg administered via pump for 9 days by LC-MS/MS analysis; type: ADME, organism-based; conditions: time 9 day
[16] = target: Ribosomal protein S6 kinase alpha-1 (Homo sapiens, UniProt Q15418); test: Inhibition of human RSK1 in presence of ATP relative to control; conditions: concentration not given here
Chain of Ribosomal protein S6 kinase alpha-1 (Q15418 whole entry): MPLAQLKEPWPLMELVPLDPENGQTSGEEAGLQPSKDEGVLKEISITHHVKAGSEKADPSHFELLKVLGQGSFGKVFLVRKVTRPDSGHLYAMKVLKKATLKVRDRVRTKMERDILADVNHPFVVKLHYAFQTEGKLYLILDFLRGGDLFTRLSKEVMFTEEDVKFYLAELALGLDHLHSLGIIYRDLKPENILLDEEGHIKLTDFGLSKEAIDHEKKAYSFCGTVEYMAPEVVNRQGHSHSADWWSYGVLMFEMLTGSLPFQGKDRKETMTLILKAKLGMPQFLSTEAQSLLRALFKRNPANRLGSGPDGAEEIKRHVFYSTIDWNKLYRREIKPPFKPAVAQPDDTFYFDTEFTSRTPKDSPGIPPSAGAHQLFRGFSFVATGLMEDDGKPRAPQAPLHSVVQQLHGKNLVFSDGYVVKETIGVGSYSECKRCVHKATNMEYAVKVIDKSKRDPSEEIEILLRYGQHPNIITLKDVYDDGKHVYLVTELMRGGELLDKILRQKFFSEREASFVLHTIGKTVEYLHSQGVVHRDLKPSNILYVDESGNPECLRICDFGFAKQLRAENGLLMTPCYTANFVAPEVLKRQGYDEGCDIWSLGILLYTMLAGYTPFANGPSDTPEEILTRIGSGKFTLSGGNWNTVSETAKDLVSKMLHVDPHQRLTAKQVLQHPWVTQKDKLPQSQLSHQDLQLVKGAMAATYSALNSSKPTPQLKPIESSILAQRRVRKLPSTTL

Chain of Ribosomal protein S6 kinase alpha-2 (Q15349 whole entry): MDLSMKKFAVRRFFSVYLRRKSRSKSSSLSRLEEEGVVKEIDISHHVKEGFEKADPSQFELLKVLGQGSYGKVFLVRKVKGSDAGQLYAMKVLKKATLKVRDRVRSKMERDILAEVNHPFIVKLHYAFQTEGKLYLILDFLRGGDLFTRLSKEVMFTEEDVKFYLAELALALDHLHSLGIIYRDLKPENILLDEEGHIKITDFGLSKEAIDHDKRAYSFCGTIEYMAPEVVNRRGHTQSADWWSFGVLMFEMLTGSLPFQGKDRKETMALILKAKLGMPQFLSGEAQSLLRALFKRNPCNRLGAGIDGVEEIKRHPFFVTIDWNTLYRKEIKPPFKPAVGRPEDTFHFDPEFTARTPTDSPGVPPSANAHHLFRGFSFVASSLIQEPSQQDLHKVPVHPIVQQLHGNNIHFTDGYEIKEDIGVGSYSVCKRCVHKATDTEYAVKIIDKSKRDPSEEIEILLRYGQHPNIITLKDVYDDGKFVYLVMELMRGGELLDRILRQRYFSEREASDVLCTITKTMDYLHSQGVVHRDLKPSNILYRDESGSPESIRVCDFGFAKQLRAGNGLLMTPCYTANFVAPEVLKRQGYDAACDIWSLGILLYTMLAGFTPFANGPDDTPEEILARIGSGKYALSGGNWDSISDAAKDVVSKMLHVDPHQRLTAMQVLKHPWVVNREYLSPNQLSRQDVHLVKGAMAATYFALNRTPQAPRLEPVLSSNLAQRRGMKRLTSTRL
Chain of RAC-gamma serine/threonine-protein kinase (Q9Y243 whole entry): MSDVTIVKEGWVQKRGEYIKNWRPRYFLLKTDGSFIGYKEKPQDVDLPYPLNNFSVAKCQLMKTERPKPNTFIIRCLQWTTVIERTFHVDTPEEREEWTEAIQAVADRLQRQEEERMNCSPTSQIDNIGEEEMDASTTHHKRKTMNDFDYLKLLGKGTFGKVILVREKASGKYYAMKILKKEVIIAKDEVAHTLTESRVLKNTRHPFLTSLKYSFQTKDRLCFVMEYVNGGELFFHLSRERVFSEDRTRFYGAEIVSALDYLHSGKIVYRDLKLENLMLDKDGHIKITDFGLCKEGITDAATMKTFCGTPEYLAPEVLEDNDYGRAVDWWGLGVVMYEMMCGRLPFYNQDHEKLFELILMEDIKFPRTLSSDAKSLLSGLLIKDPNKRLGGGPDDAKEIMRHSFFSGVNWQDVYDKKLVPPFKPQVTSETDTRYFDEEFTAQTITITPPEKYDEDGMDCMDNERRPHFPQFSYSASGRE

What does the source list for `Cc1nc(Nc2n[nH]c3c2CN(C(=O)N[C@H](CN(C)C)c2ccccc2)C3(C)C)c2sccc2n1` [PF-03758309]?
Ki [1]: 172 nM; inhibition [2]: 98%; IC50 [3]: 27 nM; IC50 [4]: 171 nM; IC50 (NCI-H23): 3.45 nM; IC50 (HCT-116 [5]): 0.24 nM; IC50 (NCI-H2347): 2 nM; inhibition in vivo at 15 mg/kg (HCT-116 [6]): 32.5%; IC50 [7]: 1090 nM; IC50 [8]: 190 nM; IC50 (Capan-2): 136 nM; concentration at 216 h [9]: 1.7 ng/mL; IC50 [10]: 280 nM; IC50 (T84): 89 nM; IC50 (NCI-H1651): 20 nM; IC50 (HCC1395): 1.6 nM; IC50 (NCI-H647): 36 nM; IC50 (COLO 320DM): 205 nM; IC50 [11]: 1390 nM; Ki [12]: 10 nM; IC50 [13]: 3370 nM; Ki [14]: 185 nM; IC50 (SW948): 4.3 nM; IC50 (NCI-H1770): 1.84 nM; concentration at 216 h [15]: 0.56 ng/mL; inhibition [16]: 101%
